# Results published in ChEMBL document CHEMBL3425429.
# Activity calls are given as the source filed them. No cut-off for these calls is given here.
# How the values were obtained:
# MDA-MB-231 [1] = assay: Induction of apoptosis in human MDA-MB-231 cells assessed as late apoptotic cells at 0.03 uM after 48 hrs by annexin V-FITC/propidium iodide staining-based flow cytometric analysis (reference value: 4.25%); format: functional
# MDA-MB-231 [2] = assay: Induction of apoptosis in human MDA-MB-231 cells assessed as viable cells at 0.03 uM after 48 hrs by annexin V-FITC/propidium iodide staining-based flow cytometric analysis (reference value: 94.4%); format: functional; details: MDA-MB-231, 48 h, read-out: Activity
# Method in brief: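 MDA-MB-231 cells (ATCC; medium with 10% FBS, 37 °C, 5% CO2) plated at 2 × 10^5 per six-well well and treated with a range of concentrations for 24 and 48 h at 37 °C. Cells harvested, washed with ice-cold PBS, stained with annexin V-FITC apoptosis detection kit and analysed by flow cytometry.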
# MDA-MB-231 [3] = assay: Induction of apoptosis in human MDA-MB-231 cells assessed as viable cells at 0.1 uM after 48 hrs by annexin V-FITC/propidium iodide staining-based flow cytometric analysis (reference value: 94.4%); format: functional; details: MDA-MB-231, 48 h, read-out: Activity
# MDA-MB-231 [4] = assay: Induction of apoptosis in human MDA-MB-231 cells assessed as late apoptotic cells at 0.3 uM after 48 hrs by annexin V-FITC/propidium iodide staining-based flow cytometric analysis (reference value: 4.25%); format: functional
# MDA-MB-231 [5] = assay: Induction of apoptosis in human MDA-MB-231 cells assessed as viable cells at 0.3 uM after 48 hrs by annexin V-FITC/propidium iodide staining-based flow cytometric analysis (reference value: 94.4%); format: functional; details: MDA-MB-231, 48 h, read-out: Activity
# MDA-MB-231 [6] = assay: Effect on AKT phosphorylation in human MDA-MB-231 cells at 0.001 to 1 uM after 20 hrs by Western blot analysis; format: cell-based
# Method in brief: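 MDA-MB-231 cells exposed to a concentration series for 20 h at 37 °C, lysed in RIPA with protease inhibitor cocktail, cleared by centrifugation, protein quantified by Bradford, resolved by SDS-PAGE, transferred to PVDF and immunoblotted.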
# MDA-MB-231 [7] = assay: Antitumor activity against human MDA-MB-231 cells xenografted in SCID mouse assessed as tumor growth inhibition at 30 mg/kg/day, po qd administered for 18 days measured every 3 days during compound dosing relative to vehicle-treated control; format: functional; details: read-out: TGI
# Method in brief: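 SCID mice (5–6 weeks) given subcutaneous injections of 5 ×10^6 MDA-MB-231 cells; at 150–200 mm3 tumors, randomized into 6 groups of 6; oral daily dosing (vehicle 25% PEG400 + 5% DMSO in sterile water), paclitaxel 10 mg/kg/week by tail vein; tumors measured every 3 days, volume = ab²/2; side effects monitored daily.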
# Mus musculus [8] = assay: Toxicity in SCID mouse xenografted with human MDA-MB-231 cells at 7.5 to 15 mg/kg/day, po qd administered for 18 days measured everyday during compound dosing; format: organism-based; parameters: route oral; details: in vivo, 432 h
# Method in brief: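 SCID mice (5–6 weeks) implanted subcutaneously with 100 μL of MDA-MB-231 suspension at 5 ×10^7 per mL. At 150–200 mm3 tumours, mice were randomised (6 per group) and dosed orally once daily for 18 days in water with 25% PEG400 plus 5% DMSO. Side effects were monitored daily.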
# Mus musculus [9] = assay: In vivo inhibition of ERK phosphorylation in tumor of SCID mouse xenografted with human MDA-MB-231 cells at 30 mg/kg/day, po administered for 18 days measured post last dose by immunohistochemical analysis relative to vehicle-treated control; format: functional, organism-based
# Method in brief: (§1)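 SCID mice carrying subcutaneous MDA-MB-231 xenografts received oral dosing once daily for 18 days (vehicle 25% PEG400 plus 5% DMSO in sterile water); at the end, tumors formalin-fixed and paraffin-embedded, 4–8 μm sections immunostained (Ki67, phospho-proteins) or TUNEL/AP-Red labelled, and compared with control.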
# MDA-MB-231 [10] = assay: Antitumor activity against human MDA-MB-231 cells xenografted in SCID mouse assessed as reduction in number of proliferating cells in tumor at 30 mg/kg/day, po administered for 18 days measured post last dose by Ki67 staining-based assay; format: functional, organism-based; method in brief: as §1
# MDA-MB-231 [11] = assay: Antitumor activity against human MDA-MB-231 cells xenografted in SCID mouse assessed as increase in number of apoptotic cells in tumor at 30 mg/kg/day, po administered for 18 days measured post last dose by TUNEL assay; format: functional, organism-based; method in brief: as §1
# [12] = Cmax in Sprague-Dawley rat at 10 mg/kg, po by LC/MS analysis; format: ADME, organism-based; parameters: dose 10 mg/kg, route oral; details: in vivo
# Method in brief: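 Single oral gavage dose in male Sprague-Dawley rats fasted overnight; serial blood drawn via surgically placed jugular vein catheters at set times, plasma separated at once and measured by HPLC-MS/MS; noncompartmental parameters fitted; n=5.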
# Aurora kinase A = Aurora kinase A (Homo sapiens, UniProt O14965); assay: Inhibition of human Aurora-A
# Method in brief: (§2)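 Recombinant human protein kinases screened through the Eurofins KinaseProfiler service. IC50 values are means of two independent experiments.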
# [13] = biological target: Serine/threonine-protein kinase TBK1 (Homo sapiens, UniProt Q9UHD2); assay: Inhibition of human TBK1; method in brief: as §2
# Focal adhesion kinase 1 = Focal adhesion kinase 1 (Homo sapiens, UniProt Q05397); assay: Inhibition of human FAK; method in brief: as §2
# [14] = biological target: Mitogen-activated protein kinase 1 (Homo sapiens, UniProt P28482); assay: Inhibition of human MAPK1; method in brief: as §2
# [15] = biological target: RAC-alpha serine/threonine-protein kinase (Homo sapiens, UniProt P31749); assay: Inhibition of human PKBalpha; method in brief: as §2
# [16] = Cytotoxicity against human MDA-MB-436 cells assessed as cell viability after 72 hrs by MTT assay; format: functional, cell-based; details: MDA-MB-436, 72 h
# Ramos = assay: Cytotoxicity against human Ramos cells assessed as cell viability after 72 hrs by MTT assay; format: functional, cell-based
# MDA-MB-231 [17] = assay: Induction of apoptosis in human MDA-MB-231 cells assessed as viable cells at 0.03 uM after 24 hrs by annexin V-FITC/propidium iodide staining-based flow cytometric analysis (reference value: 95.5%); format: functional; details: MDA-MB-231, 24 h, read-out: Activity
# MDA-MB-231 [18] = assay: Induction of apoptosis in human MDA-MB-231 cells assessed as early apoptotic cells at 0.03 uM after 24 hrs by annexin V-FITC/propidium iodide staining-based flow cytometric analysis (reference value: 1.58%); format: functional
# MDA-MB-231 [19] = assay: Induction of apoptosis in human MDA-MB-231 cells assessed as late apoptotic cells at 0.03 uM after 24 hrs by annexin V-FITC/propidium iodide staining-based flow cytometric analysis (reference value: 2.67%); format: functional
# MDA-MB-231 [20] = assay: Induction of apoptosis in human MDA-MB-231 cells assessed as late apoptotic cells at 0.1 uM after 24 hrs by annexin V-FITC/propidium iodide staining-based flow cytometric analysis (reference value: 2.67%); format: functional
# MDA-MB-231 [21] = assay: Induction of apoptosis in human MDA-MB-231 cells assessed as early apoptotic cells at 0.3 uM after 24 hrs by annexin V-FITC/propidium iodide staining-based flow cytometric analysis (reference value: 1.58%); format: functional
# MDA-MB-231 [22] = assay: Induction of apoptosis in human MDA-MB-231 cells assessed as viable cells at 0.3 uM after 24 hrs by annexin V-FITC/propidium iodide staining-based flow cytometric analysis (reference value: 95.5%); format: functional; details: MDA-MB-231, 24 h, read-out: Activity
# MDA-MB-231 [23] = assay: cells; details: Homo sapiens, MDA-MB-231, 72 h
# Chain of Aurora kinase A (O14965 whole entry): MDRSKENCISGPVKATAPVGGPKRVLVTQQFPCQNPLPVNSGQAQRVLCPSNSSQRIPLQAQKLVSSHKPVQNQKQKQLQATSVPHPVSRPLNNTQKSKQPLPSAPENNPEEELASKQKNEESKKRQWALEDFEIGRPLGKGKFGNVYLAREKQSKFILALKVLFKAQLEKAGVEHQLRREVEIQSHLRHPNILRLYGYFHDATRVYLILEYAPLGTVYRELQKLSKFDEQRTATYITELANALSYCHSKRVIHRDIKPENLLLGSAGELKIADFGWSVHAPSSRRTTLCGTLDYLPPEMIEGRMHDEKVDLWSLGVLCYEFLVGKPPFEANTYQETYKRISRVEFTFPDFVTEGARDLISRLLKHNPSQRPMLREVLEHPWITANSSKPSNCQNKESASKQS
# Chain of Mitogen-activated protein kinase 1 (P28482 whole entry): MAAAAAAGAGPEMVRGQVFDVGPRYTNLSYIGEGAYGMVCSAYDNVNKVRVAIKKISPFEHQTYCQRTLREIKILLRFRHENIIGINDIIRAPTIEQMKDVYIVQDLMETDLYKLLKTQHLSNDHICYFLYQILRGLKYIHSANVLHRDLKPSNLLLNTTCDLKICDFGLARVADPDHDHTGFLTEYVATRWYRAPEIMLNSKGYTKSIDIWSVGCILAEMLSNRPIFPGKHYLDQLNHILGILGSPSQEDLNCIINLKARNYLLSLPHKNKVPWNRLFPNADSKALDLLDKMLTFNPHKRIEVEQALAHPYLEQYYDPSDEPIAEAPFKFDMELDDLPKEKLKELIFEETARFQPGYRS
# Chain of Serine/threonine-protein kinase TBK1 (Q9UHD2 whole entry): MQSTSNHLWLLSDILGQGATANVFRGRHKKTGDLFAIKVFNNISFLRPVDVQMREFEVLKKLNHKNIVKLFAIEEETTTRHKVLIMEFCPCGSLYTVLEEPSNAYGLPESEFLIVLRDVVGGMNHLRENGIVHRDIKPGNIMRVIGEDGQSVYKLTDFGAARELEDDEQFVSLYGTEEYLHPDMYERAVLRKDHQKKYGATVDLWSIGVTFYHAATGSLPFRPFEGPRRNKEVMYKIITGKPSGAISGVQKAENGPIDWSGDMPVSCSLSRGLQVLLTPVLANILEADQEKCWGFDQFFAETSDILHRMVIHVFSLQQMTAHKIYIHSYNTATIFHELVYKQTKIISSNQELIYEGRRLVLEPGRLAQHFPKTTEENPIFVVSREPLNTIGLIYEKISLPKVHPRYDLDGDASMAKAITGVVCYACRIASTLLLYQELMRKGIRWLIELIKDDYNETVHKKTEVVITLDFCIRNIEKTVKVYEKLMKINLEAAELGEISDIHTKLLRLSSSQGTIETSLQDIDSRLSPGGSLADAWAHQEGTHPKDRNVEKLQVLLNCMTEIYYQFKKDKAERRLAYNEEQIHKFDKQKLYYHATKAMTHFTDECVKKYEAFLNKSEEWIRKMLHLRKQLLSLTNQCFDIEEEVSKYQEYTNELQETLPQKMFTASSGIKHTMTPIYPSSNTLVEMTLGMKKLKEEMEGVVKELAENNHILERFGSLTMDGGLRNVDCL
# Chain of Focal adhesion kinase 1 (Q05397 whole entry): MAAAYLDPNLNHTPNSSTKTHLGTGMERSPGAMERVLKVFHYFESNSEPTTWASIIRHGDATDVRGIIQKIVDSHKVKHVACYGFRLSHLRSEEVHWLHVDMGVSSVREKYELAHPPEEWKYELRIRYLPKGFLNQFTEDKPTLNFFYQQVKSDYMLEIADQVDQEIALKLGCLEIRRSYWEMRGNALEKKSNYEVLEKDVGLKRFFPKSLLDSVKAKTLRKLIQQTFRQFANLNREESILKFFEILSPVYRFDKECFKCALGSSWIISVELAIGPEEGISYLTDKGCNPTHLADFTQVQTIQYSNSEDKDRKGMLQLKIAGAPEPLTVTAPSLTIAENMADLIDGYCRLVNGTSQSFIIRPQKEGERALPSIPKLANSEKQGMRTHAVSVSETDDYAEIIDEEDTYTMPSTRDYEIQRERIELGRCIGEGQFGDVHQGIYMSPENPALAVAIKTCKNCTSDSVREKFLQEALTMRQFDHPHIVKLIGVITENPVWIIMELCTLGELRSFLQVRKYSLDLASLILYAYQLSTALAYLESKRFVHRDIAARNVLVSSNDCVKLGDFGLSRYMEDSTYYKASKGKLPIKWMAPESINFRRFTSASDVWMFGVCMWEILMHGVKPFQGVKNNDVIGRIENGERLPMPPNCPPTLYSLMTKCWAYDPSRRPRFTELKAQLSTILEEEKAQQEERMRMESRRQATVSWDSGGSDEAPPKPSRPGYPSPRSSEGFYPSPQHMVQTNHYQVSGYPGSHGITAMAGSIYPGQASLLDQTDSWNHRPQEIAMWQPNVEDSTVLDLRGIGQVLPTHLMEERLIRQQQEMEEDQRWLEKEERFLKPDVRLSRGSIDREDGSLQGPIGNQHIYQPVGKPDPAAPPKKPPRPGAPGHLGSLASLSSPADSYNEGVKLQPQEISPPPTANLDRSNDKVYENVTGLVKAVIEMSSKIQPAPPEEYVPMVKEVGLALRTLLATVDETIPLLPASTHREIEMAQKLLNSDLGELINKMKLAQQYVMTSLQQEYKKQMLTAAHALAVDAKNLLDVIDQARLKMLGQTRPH
# Chain of RAC-alpha serine/threonine-protein kinase (P31749 whole entry): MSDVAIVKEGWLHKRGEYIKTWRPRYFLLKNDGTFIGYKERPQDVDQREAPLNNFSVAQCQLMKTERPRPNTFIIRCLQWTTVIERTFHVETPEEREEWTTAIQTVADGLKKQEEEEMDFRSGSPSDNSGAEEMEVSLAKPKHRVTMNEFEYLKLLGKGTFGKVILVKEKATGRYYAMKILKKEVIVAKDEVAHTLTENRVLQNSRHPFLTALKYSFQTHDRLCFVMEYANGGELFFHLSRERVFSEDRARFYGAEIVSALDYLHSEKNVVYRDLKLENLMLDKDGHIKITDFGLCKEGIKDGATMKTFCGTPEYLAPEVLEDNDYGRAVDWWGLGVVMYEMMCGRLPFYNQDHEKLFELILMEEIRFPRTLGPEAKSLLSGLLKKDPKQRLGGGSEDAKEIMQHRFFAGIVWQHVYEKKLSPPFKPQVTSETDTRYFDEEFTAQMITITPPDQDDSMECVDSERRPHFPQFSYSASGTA
smiles,measurement,setting,value
CCn1nc(C#Cc2cc(C(=O)Nc3ccc(CN4CCN(C)CC4)c(C(F)(F)F)c3)ccc2C)c2c(N)ncnc21,Activity,MDA-MB-231 [1],4.85%
same,viability at 0.03 µM,MDA-MB-231 [2],90.5%
same,viability at 0.1 µM,MDA-MB-231 [3],69.2%
same,Activity,MDA-MB-231 [4],10.3%
same,viability at 0.3 µM,MDA-MB-231 [5],63.2%
same,Activity,MDA-MB-231 [6],inactive
same,inhibition in vivo at 30 mg/kg/day,MDA-MB-231 [7],> 100%
same,Activity,Mus musculus [8],Non-toxic
same,inhibition,Mus musculus [9],Active
same,Activity,MDA-MB-231 [10],Active
same,Activity,MDA-MB-231 [11],Active
same,Cmax,[12],215 ng/mL
same,IC50,Aurora kinase A,> 10 µM
same,IC50,[13],> 10 µM
same,IC50,Focal adhesion kinase 1,> 10 µM
same,IC50,[14],> 10 µM
same,IC50,[15],> 10 µM
same,IC50,[16],0.316 µM
same,IC50,Ramos,10 µM
same,viability at 0.03 µM,MDA-MB-231 [17],92.9%
same,Activity,MDA-MB-231 [18],2.29%
same,Activity,MDA-MB-231 [19],3.92%
same,Activity,MDA-MB-231 [20],10.4%
same,Activity,MDA-MB-231 [21],6.51%
same,viability at 0.3 µM,MDA-MB-231 [22],76.7%
same,IC50,MDA-MB-231 [23],0.011 µM
